{
  "source": "ChEMBL document CHEMBL1121991",
  "about": "“4-Aroyl-1,3-dihydro-2H-imidazol-2-ones, a new class of cardiotonic agents” (1982)",
  "key": {"Canis familiaris [1]": {"tested_on": "Canis familiaris", "assay": "The change in cardiac contractile force was determined after 10 min of 0.3 ug/kg administration in the dog heart-lung preparation", "assay_type": "functional, Canis lupus familiaris", "method_in_brief": "(§1)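 Dog heart-lung preparation from mongrel dogs of either sex, 11–19 kg, anesthetized with sodium pentobarbital 35 mg/kg iv. Strain gauge arch on the right ventricle; left atrial pressure by atrial cannula transducer; aortic flow by extracorporeal flow meter. Drug was added to the blood reservoir and measured at 10 min, n = 5–8. Change vs control by paired t test.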"}, "Canis familiaris [2]": {"tested_on": "Canis familiaris", "assay": "The change in left atrial pressure was determined after 10 min of 0.3 ug/kg administration in the dog heart-lung preparation", "assay_type": "functional, Canis lupus familiaris, Cardiac atrium", "method_in_brief": "as §1"}, "Canis familiaris [3]": {"tested_on": "Canis familiaris", "assay": "The change in left atrial pressure after 10 min of 0.3 ug/kg administration in the dog heart-lung preparation", "assay_type": "functional, Canis lupus familiaris, Cardiac atrium", "method_in_brief": "as §1"}, "Canis familiaris [4]": {"tested_on": "Canis familiaris", "assay": "The change in mean arterial blood pressure was determined after 1 mg/kg iv administration with 0.5 mg/kg, iv propranolol", "assay_type": "functional, Canis lupus familiaris", "method_in_brief": "(§2)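 Anesthetized dogs, N = 6 per group, given test agent 1 mg/kg iv or isoproterenol 0.1 μg/kg iv, with or without propranolol 0.5 mg/kg iv pretreatment. Percent change from control was recorded for contractile force (strain gauge arch) and for mean arterial BP. Values are means ± SE, compared by Student's t test.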"}, "Canis familiaris [5]": {"tested_on": "Canis familiaris", "assay": "Pharmacological activity for heart rate +15% in anesthetized dog was determined after intravenous administration", "assay_type": "functional, Canis lupus familiaris", "method_in_brief": "(§3)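 Anesthetized dogs; contractile force recorded by a left-ventricular Walton-Brodie strain gauge arch, heart rate from lead II EKG, plus blood pressure. Stabilized at least 30 min, then at least three iv doses given, one compound per animal, with return to basal between doses. Doses for +30% force, +15% rate and −20% BP were extrapolated from dose-response curves; geometric mean where repeated.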"}, "Canis familiaris [6]": {"tested_on": "Canis familiaris", "assay": "The change in heart rate was determined after 10 min of 0.3 ug/kg administration in the dog heart-lung preparation", "assay_type": "functional, Canis lupus familiaris", "method_in_brief": "as §1"}, "Canis familiaris [7]": {"tested_on": "Canis familiaris", "assay": "The change in cardiac contractile force after 10 min of 3.0 ug/kg administration in the dog heart-lung preparation", "assay_type": "functional, Canis lupus familiaris", "method_in_brief": "as §1"}, "Canis familiaris [8]": {"tested_on": "Canis familiaris", "assay": "The change in left atrial pressure was determined after 10 min of 3.0 ug/kg administration in the dog heart-lung preparation", "assay_type": "functional, Canis lupus familiaris, Cardiac atrium", "method_in_brief": "as §1"}, "Canis familiaris [9]": {"tested_on": "Canis familiaris", "assay": "The left atrial pressure was determined after 1.0 mg/kg administration with 20 mg/kg pentobarbital in the dog heart-lung preparation", "assay_type": "functional, Canis lupus familiaris, Cardiac atrium", "method_in_brief": "(§4)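 Heart-lung preparation from mongrel dogs anesthetized with pentobarbital 35 mg/kg iv. Failure was induced by adding pentobarbital 20 mg/kg to the blood reservoir, then test agent 1 mg/kg was added. Force, rate, output, stroke volume, left atrial pressure and stroke work were read 10 min later. Five preparations, means ± SE, analysis of variance.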"}, "Canis familiaris [10]": {"tested_on": "Canis familiaris", "assay": "The change in stroke volume was determined after 10 min of 0.3 ug/kg administration in the dog heart-lung preparation", "assay_type": "functional, Canis lupus familiaris", "method_in_brief": "as §1"}, "Canis familiaris [11]": {"tested_on": "Canis familiaris", "assay": "The change in cardiac contractile force was determined after 10 min of 1.0 ug/kg administration in the dog heart-lung preparation", "assay_type": "functional, Canis lupus familiaris", "method_in_brief": "as §1"}, "Canis familiaris [12]": {"tested_on": "Canis familiaris", "assay": "The change in stroke volume after 10 min of 1.0 ug/kg administration in the dog heart-lung preparation", "assay_type": "functional, Canis lupus familiaris", "method_in_brief": "as §1"}, "Canis familiaris [13]": {"tested_on": "Canis familiaris", "assay": "The change in stroke volume was determined after 10 min of 1.0 ug/kg administration in the dog heart-lung preparation", "assay_type": "functional, Canis lupus familiaris", "method_in_brief": "as §1"}, "Canis familiaris [14]": {"tested_on": "Canis familiaris", "assay": "Pharmacological activity for Blood pressure, -20% in anesthetized dog was determined after intravenous administration", "assay_type": "functional, Canis lupus familiaris", "method_in_brief": "as §3"}, "Canis familiaris [15]": {"tested_on": "Canis familiaris", "assay": "The change in left atrial pressure was determined after 10 min of 3.0 ug/kg administration in the dog heart-lung preparation.", "assay_type": "functional, Canis lupus familiaris, Cardiac atrium", "method_in_brief": "as §1"}, "Canis familiaris [16]": {"tested_on": "Canis familiaris", "assay": "The change in stroke volume after 10 min of 3.0 ug/kg administration in the dog heart-lung preparation", "assay_type": "functional, Canis lupus familiaris", "method_in_brief": "as §1"}, "Canis familiaris [17]": {"tested_on": "Canis familiaris", "assay": "The change in heart rate was determined after 10 min of 3.0 ug/kg administration in the dog heart-lung preparation", "assay_type": "functional, Canis lupus familiaris", "method_in_brief": "as §1"}, "Canis familiaris [18]": {"tested_on": "Canis familiaris", "assay": "Stroke work was determined after 1.0 mg/kg administration with 20 mg/kg pentobarbital in the dog heart-lung preparation", "assay_type": "functional, Canis lupus familiaris", "method_in_brief": "as §4"}, "Canis familiaris [19]": {"tested_on": "Canis familiaris", "assay": "The heart rate was determined after 1.0 mg/kg administration with 20 mg/kg pentobarbital in the dog heart-lung preparation", "assay_type": "functional, Canis lupus familiaris", "method_in_brief": "as §4"}, "Canis familiaris [20]": {"tested_on": "Canis familiaris", "assay": "The stroke volume was determined after 1.0 mg/kg administration with 20 mg/kg pentobarbital in the dog heart-lung preparation", "assay_type": "functional, Canis lupus familiaris", "method_in_brief": "as §4"}, "Canis familiaris [21]": {"tested_on": "Canis familiaris", "assay": "The cardiac contractile force was determined after 1.0 mg/kg administration with 20 mg/kg pentobarbital in the dog heart-lung preparation", "assay_type": "functional, Canis lupus familiaris", "method_in_brief": "as §4"}, "Canis familiaris [22]": {"tested_on": "Canis familiaris", "assay": "(§5) The change in cardiac output was determined after 10 min of 3.0 ug/kg administration in the dog heart-lung preparation", "assay_type": "functional, Canis lupus familiaris", "method_in_brief": "as §1"}, "Canis familiaris [23]": {"tested_on": "Canis familiaris", "assay": "The cardiac output was determined after 1.0 mg/kg administration with 20 mg/kg pentobarbital in the dog heart-lung preparation", "assay_type": "functional, Canis lupus familiaris", "method_in_brief": "as §4"}, "Canis familiaris [24]": {"tested_on": "Canis familiaris", "assay": "as §5", "assay_type": "functional, Canis lupus familiaris", "method_in_brief": "as §1", "remark": "listed apart in the source"}, "Canis familiaris [25]": {"tested_on": "Canis familiaris", "assay": "The change in heart rate was determined after 10 min of 1.0 ug/kg administration in the dog heart-lung preparation", "assay_type": "functional, Canis lupus familiaris", "method_in_brief": "as §1"}, "Canis familiaris [26]": {"tested_on": "Canis familiaris", "assay": "The change in cardiac contractile force was determined after 10 min of 3.0 ug/kg administration in the dog heart-lung preparation", "assay_type": "functional, Canis lupus familiaris", "method_in_brief": "as §1"}, "Canis familiaris [27]": {"tested_on": "Canis familiaris", "assay": "The change in cardiac contractile force after 1 mg/kg iv administration with 0.5 mg/kg, iv propranolol", "assay_type": "functional, Canis lupus familiaris, Heart", "method_in_brief": "as §2"}, "Canis familiaris [28]": {"tested_on": "Canis familiaris", "assay": "The change in cardiac contractile force after 1 mg/kg iv administration, activity is expressed as % change.", "assay_type": "functional, Canis lupus familiaris, Heart", "method_in_brief": "as §2"}, "Canis familiaris [29]": {"tested_on": "Canis familiaris", "assay": "The change in stroke volume was determined after 10 min of 3.0 ug/kg administration in the dog heart-lung preparation", "assay_type": "functional, Canis lupus familiaris", "method_in_brief": "as §1"}, "Canis familiaris [30]": {"tested_on": "Canis familiaris", "assay": "The change in mean arterial blood pressure was determined after 1 mg/kg iv administration", "assay_type": "functional, Canis lupus familiaris", "method_in_brief": "as §2"}, "Canis familiaris [31]": {"tested_on": "Canis familiaris", "assay": "Pharmacological activity for Contractile force, +30% in anesthetized dog was determined after intravenous administration", "assay_type": "functional, Canis lupus familiaris", "method_in_brief": "as §3"}},
  "note": "Values joined by “and” are separate entries in the source; they are usually repeats but may differ in a detail not shown here. Equal entries are not always repeated.",
  "data": [
    {"smiles": "COc1ccc(C(=O)c2[nH]c(O)nc2C)cc1", "values": [
      {"measurement": "Change", "setting": "Canis familiaris [1]", "value": "62% and 88%"},
      {"measurement": "Change", "setting": "Canis familiaris [2]", "value": -49, "unit": "%"},
      {"measurement": "Change", "setting": "Canis familiaris [3]", "value": -1.6, "unit": "mmHg"},
      {"measurement": "Change", "setting": "Canis familiaris [4]", "value": -33, "unit": "%"},
      {"measurement": "Equieffective dose", "setting": "Canis familiaris [5]", "value": 0.4, "unit": "mg/kg"},
      {"measurement": "Change", "setting": "Canis familiaris [6]", "value": "22% and 14%"},
      {"measurement": "Change", "setting": "Canis familiaris [7]", "value": 179, "unit": "%"},
      {"measurement": "Change", "setting": "Canis familiaris [8]", "value": -43, "unit": "%"},
      {"measurement": "Left atrial pressure", "setting": "Canis familiaris [9]", "value": 2.6, "unit": "mmHg"},
      {"measurement": "Change", "setting": "Canis familiaris [10]", "value": "-0.7% and -10%"},
      {"measurement": "Change", "setting": "Canis familiaris [11]", "value": "96.7% and 121%"},
      {"measurement": "Change", "setting": "Canis familiaris [12]", "value": -16, "unit": "%"},
      {"measurement": "Change", "setting": "Canis familiaris [13]", "value": -1.1, "unit": "mL"},
      {"measurement": "Equieffective dose", "setting": "Canis familiaris [14]", "value": 0.65, "unit": "mg/kg"},
      {"measurement": "Change", "setting": "Canis familiaris [15]", "value": -1.1, "unit": "mmHg"},
      {"measurement": "Change", "setting": "Canis familiaris [16]", "value": -18, "unit": "%"},
      {"measurement": "Change", "setting": "Canis familiaris [17]", "value": "41% and 28%"},
      {"measurement": "Stroke work", "setting": "Canis familiaris [18]", "value": 7.7, "unit": "g"},
      {"measurement": "Heart rate", "setting": "Canis familiaris [19]", "value": 151, "unit": "beats min-1"},
      {"measurement": "Stroke volume", "setting": "Canis familiaris [20]", "value": 7, "unit": "mL"},
      {"measurement": "Cardiac contractile force", "setting": "Canis familiaris [21]", "value": 88, "unit": "g"},
      {"measurement": "Change", "setting": "Canis familiaris [22]", "value": 46, "unit": "mL/min"},
      {"measurement": "Cardiac output", "setting": "Canis familiaris [23]", "value": 1053, "unit": "mL/min"},
      {"measurement": "Change", "setting": "Canis familiaris [24]", "value": 4, "unit": "%"},
      {"measurement": "Change", "setting": "Canis familiaris [25]", "value": "35% and 23%"},
      {"measurement": "Change", "setting": "Canis familiaris [26]", "value": 129, "unit": "g"},
      {"measurement": "Change", "setting": "Canis familiaris [27]", "value": 144, "unit": "%"},
      {"measurement": "Change", "setting": "Canis familiaris [28]", "value": 127, "unit": "%"},
      {"measurement": "Change", "setting": "Canis familiaris [29]", "value": -1.2, "unit": "mL"},
      {"measurement": "Change", "setting": "Canis familiaris [30]", "value": -27, "unit": "%"},
      {"measurement": "Equieffective dose", "setting": "Canis familiaris [31]", "value": 0.16, "unit": "mg/kg"}
    ]}
  ]
}
